Results as given in ChEMBL document CHEMBL1129512, “Studies on the mechanism of phosphatidylinositol 3-kinase inhibition by wortmannin and related analogs” (J Med Chem, 1996).
Where “and” joins values, the source holds several entries; their conditions need not be identical. Identical values can stand only once.

Columns and labels:
Mus musculus [1] = assay: In vivo inhibition of tumor growth in Lewis lung model was evaluated at dose 1.50 mg/kg peroral administration; assay type: functional; conditions: route oral
How it was run: (§1)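 Murine tumours were serially passaged as tumour fragments, implanted s.c. by trochar in the axillary region. Daily oral dosing began 1 day after implant, as a suspension in 2.5% emulphor EL-620 in 0.9% NaCl. There were 10 randomized mice per group. Tumours were measured by caliper the day after the last dose, with weight = length × width² × 0.5. Inhibition was 100 × (1 − mean treated/mean control weight). A group was toxic if lethality was >25%.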

Mus musculus [2] = assay: In vivo inhibition of tumor growth in M-5076 ovarian model was evaluated at dose 1.50 mg/kg peroral administration; assay type: functional; conditions: M5076, route oral
How it was run: (§2)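 For the murine M-5076 ovarian tumour, fragments were implanted s.c. by trochar in the axilla. Daily oral dosing began 5 days after implant, as a suspension in 2.5% emulphor EL-620/0.9% NaCl. There were 10 randomized mice per group.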

Homo sapiens [3] = assay: In vivo inhibition of tumor growth in LX-1 lung model was evaluated at dose 0.38 mg/kg peroral administration; assay type: functional; conditions: route oral
How it was run: (§3)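 Human xenograft fragments were implanted s.c. via trochar in the axillary region of mice. Daily oral dosing began 7 days after implant, as a suspension in 2.5% emulphor EL-620 in 0.9% NaCl. There were 10 randomized mice per group. Tumours were measured by caliper 5 days after the last dose, with weight = length × width² × 0.5. Inhibition was 100 × (1 − treated/control mean weight), and toxic meant lethality >25%.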

Mus musculus [4] = assay: In vivo inhibition of tumor growth in M-5076 ovarian model was evaluated at dose 0.75 mg/kg peroral administration; assay type: functional; conditions: M5076, route oral; how it was run: as §2
Mus musculus [5] = assay: In vivo inhibition of tumor growth in C-26 colon model was evaluated dose 0.75 mg/kg peroral administration; assay type: functional; conditions: route oral; how it was run: as §1
Homo sapiens [6] = assay: In vivo inhibition of tumor growth in BXPC-3 pancreatic model was evaluated at dose 0.75 mg/kg peroral administration; range is 60-79%; assay type: functional; conditions: route oral; how it was run: as §3
Mus musculus [7] = assay: In vivo inhibition of tumor growth in X-5563 plasma cell myeloma model was evaluated at dose 1.25 mg/kg peroral administration; assay type: functional; conditions: route oral
Mus musculus [8] = assay: In vivo inhibition of tumor growth in C3H Mammary model was evaluated at dose 1.25 mg/kg peroral administration; range is 60-79%; assay type: functional; conditions: route oral; how it was run: as §1
Homo sapiens [9] = assay: In vivo inhibition of tumor growth MX-1 mammary model was evaluated at dose 1.50 mg/kg peroral administration; assay type: functional; conditions: route oral
Homo sapiens [10] = assay: In vivo toxicity against PI 3-Kinase in GC3 colon model was evaluated by inhibition of tumor growth at dose 0.75 mg/kg peroral administration; assay type: functional; conditions: route oral; how it was run: as §3
Homo sapiens [11] = assay: In vivo inhibition of tumor growth in CX-1 colon model was evaluated at dose 1.50 mg/kg peroral administration; assay type: functional; conditions: route oral; how it was run: as §3
[12] = In vitro inhibitory activity against Phosphatidylinositol 3-Kinase
How it was run: (§4)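 Purified PI 3-kinase from bovine brain was used as the enzyme source. Results are reported as IC50 values.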

Homo sapiens [13] = assay: In vivo inhibition of tumor growth in PACA-2 pancreatic model was evaluated at dose 0.75 mg/kg peroral administration; assay type: functional; conditions: route oral; how it was run: as §3
Homo sapiens [14] = assay: In vivo inhibition of tumor growth in VRC5 colon model was evaluated at dose 1.50 mg/kg peroral administration; assay type: functional; conditions: route oral
Homo sapiens [15] = assay: In vivo inhibition of tumor growth in VRC5 colon model was evaluated at dose 0.75 mg/kg peroral administration; assay type: functional; conditions: route oral
Homo sapiens [16] = assay: In vivo inhibition of tumor growth in BXPC-3 pancreatic model was evaluated at dose 1.50 mg/kg peroral administration; assay type: functional; conditions: route oral; how it was run: as §3
Homo sapiens [17] = assay: In vivo inhibition of tumor growth in IGROV1 ovarian model was evaluated at dose 1.50 mg/kg peroral administration; assay type: functional; conditions: IGROV-1, route oral
How it was run: (§5)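 HC1 colon and IGROV1 ovarian xenografts were implanted s.c. as fragments by axillary trochar. Daily oral dosing started 14 days after implant, as a suspension in 2.5% emulphor EL-620/0.9% NaCl. Groups were 10 randomized mice.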

Mus musculus [18] = assay: In vivo inhibition of tumor growth in 6C3HED lymphosarcomal was evaluated at dose 0.75 mg/kg peroral administration; assay type: functional; conditions: route oral; how it was run: as §1
Homo sapiens [19] = assay: In vivo inhibition of tumor growth in LX-1 lung model was evaluated at dose 0.75 mg/kg peroral administration; assay type: functional; conditions: route oral; how it was run: as §3
Mus musculus [20] = assay: In vivo inhibition of tumor growth in 6C3HED lymphosarcomal was evaluated at dose 1.50 mg/kg peroral administration; assay type: functional; conditions: route oral; how it was run: as §1
Mus musculus [21] = assay: In vivo inhibition of tumor growth B-16 melanoma model was evaluated at dose 1.50 mg/kg peroral administration; assay type: functional; conditions: B16, route oral; how it was run: as §1
Homo sapiens [22] = assay: In vivo inhibition of tumor growth IGROV1 ovarian model was evaluated at dose 0.75 mg/kg peroral administration; assay type: functional; conditions: IGROV-1, route oral; how it was run: as §5
Homo sapiens [23] = assay: In vivo inhibition of tumor growth in HC1 colon model was evaluated at dose 0.75 mg/kg peroral administration; assay type: functional; conditions: route oral; how it was run: as §5
Mus musculus [24] = assay: In vivo inhibition of tumor growth in C-26 colon model was evaluated dose 1.50 mg/kg peroral administration; assay type: functional; conditions: route oral; how it was run: as §1
Homo sapiens [25] = assay: In vivo inhibition of tumor growth in CX-1 colon model was evaluated at dose 0.75 mg/kg peroral administration; assay type: functional; conditions: route oral; how it was run: as §3
Homo sapiens [26] = assay: In vivo inhibition of tumor growth PANC-1 pancreatic model was evaluated at dose 1.50 mg/kg peroral administration; assay type: functional; conditions: route oral; how it was run: as §3
Homo sapiens [27] = assay: In vivo inhibition of tumor growth in PACA-2 pancreatic model was evaluated at dose 1.50 mg/kg peroral administration; assay type: functional; conditions: route oral; how it was run: as §3
Mus musculus [28] = assay: IIn vivo inhibition of tumor growth in B-16 melanoma model was evaluated by inhibition of tumor growth at dose 0.75 mg/kg peroral administration; assay type: functional; conditions: B16, route oral; how it was run: as §1
Homo sapiens [29] = assay: In vivo inhibition of tumor growth in HC1 colon model was evaluated at dose 1.50 mg/kg peroral administration; assay type: functional; conditions: route oral; how it was run: as §5
Homo sapiens [30] = assay: In vivo inhibition of tumor growth in GC3 colon model was evaluated at dose 0.38 mg/kg peroral administration; assay type: functional; conditions: route oral; how it was run: as §3
Mus musculus [31] = assay: In vivo inhibition of tumor growth in C3H Mammary model was evaluated at dose 2.50 mg/kg peroral administration; assay type: functional; conditions: route oral; how it was run: as §1
Homo sapiens [32] = assay: In vivo inhibition of tumor growth in MX-1 mammary model was evaluated at dose 0.75 mg/kg peroral administration; assay type: functional; conditions: route oral
Homo sapiens [33] = assay: In vivo inhibition of tumor growth in PANC-1 pancreatic model was evaluated at dose 0.75 mg/kg peroral administration; assay type: functional; conditions: route oral; how it was run: as §3
Mus musculus [34] = assay: In vivo inhibition of tumor growth in Lewis lung model was evaluated at dose 0.75 mg/kg peroral administration; assay type: functional; conditions: route oral; how it was run: as §1
Mus musculus [35] = assay: In vivo inhibition of tumor growth in C3H Mammary model was evaluated at dose 10 mg/kg peroral administration; assay type: functional; conditions: route oral
How it was run: (§6)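 Murine C3H mammary tumour fragments were implanted subcutaneously by trochar in the axillary region, in groups of 10 randomized mice. Oral dosing started 1 day after implant, daily ×10, as a suspension in 2.5% emulphor EL-620 in 0.9% NaCl (water for one analog). Tumour weight, calculated as length×width²×0.5 from calipers, was measured the day after the last dose. Percent inhibition was calculated versus controls. Groups with >25% lethality were scored toxic.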

[36] = Inhibition of Phosphatidylinositol 3-Kinase; how it was run: as §4
Mus musculus [37] = assay: In vivo inhibition of tumor growth in C3H Mammary model was evaluated at dose 5.0 mg/kg peroral administration; range is 60-79%; assay type: functional; conditions: route oral; how it was run: as §6
Mus musculus [38] = assay: In vivo inhibition of tumor growth in C3H Mammary model was evaluated at dose 16 mg/kg peroral administration; assay type: functional; conditions: route oral; how it was run: as §1

COC[C@H]1OC(=O)c2coc3c2[C@@]1(C)C1=C(C3=O)[C@@H]2CCC(=O)[C@@]2(C)C[C@H]1OC(C)=O [WORTMANNIN]
inhibition in vivo at 1.5 mg/kg (Mus musculus [1]): > 25%
inhibition in vivo at 1.5 mg/kg (Mus musculus [2]): > 25%
inhibition in vivo at 0.38 mg/kg (Homo sapiens [3]): < 60%
inhibition in vivo at 0.75 mg/kg (Mus musculus [4]): < 60%
inhibition in vivo at 0.75 mg/kg (Mus musculus [5]): < 60%
inhibition in vivo at 0.75 mg/kg (Homo sapiens [6]): 79%
Inhibition (Mus musculus [7]): <60% and >25%
inhibition in vivo at 1.25 mg/kg (Mus musculus [8]): 79%
inhibition in vivo at 1.5 mg/kg (Homo sapiens [9]): > 25%
inhibition in vivo at 0.75 mg/kg (Homo sapiens [10]): > 25%
inhibition in vivo at 1.5 mg/kg (Homo sapiens [11]): > 25%
IC50 [12]: 4.2 nM
inhibition in vivo at 0.75 mg/kg (Homo sapiens [13]): < 60%
inhibition in vivo at 1.5 mg/kg (Homo sapiens [14]): > 25%
inhibition in vivo at 0.75 mg/kg (Homo sapiens [15]): < 60%
inhibition in vivo at 1.5 mg/kg (Homo sapiens [16]): > 25%
inhibition in vivo at 1.5 mg/kg (Homo sapiens [17]): > 25%
inhibition in vivo at 0.75 mg/kg (Mus musculus [18]): < 60%
inhibition in vivo at 0.75 mg/kg (Homo sapiens [19]): > 25%
inhibition in vivo at 1.5 mg/kg (Mus musculus [20]): > 25%
inhibition in vivo at 1.5 mg/kg (Mus musculus [21]): > 25%
inhibition in vivo at 0.75 mg/kg (Homo sapiens [22]): < 60%
inhibition in vivo at 0.75 mg/kg (Homo sapiens [23]): < 60%
inhibition in vivo at 1.5 mg/kg (Mus musculus [24]): > 25%
inhibition in vivo at 0.75 mg/kg (Homo sapiens [25]): < 60%
inhibition in vivo at 1.5 mg/kg (Homo sapiens [26]): > 25%
inhibition in vivo at 1.5 mg/kg (Homo sapiens [27]): > 25%
inhibition in vivo at 0.75 mg/kg (Mus musculus [28]): < 60%
inhibition in vivo at 1.5 mg/kg (Homo sapiens [29]): > 25%
inhibition in vivo at 0.38 mg/kg (Homo sapiens [30]): > 25%
inhibition in vivo at 2.5 mg/kg (Mus musculus [31]): > 25%
inhibition in vivo at 0.75 mg/kg (Homo sapiens [32]): < 60%
inhibition in vivo at 0.75 mg/kg (Homo sapiens [33]): < 60%
inhibition in vivo at 0.75 mg/kg (Mus musculus [34]): < 60%

CCN(/C=C1\C(=O)O[C@H](COC)[C@@]2(C)C1=C(O)C(=O)C1=C2[C@H](OC(C)=O)C[C@]2(C)C(=O)CC[C@@H]12)CC
inhibition in vivo at 10 mg/kg (Mus musculus [35]): > 25%
IC50 [36]: 80 nM
inhibition in vivo at 5 mg/kg (Mus musculus [37]): 79%

COC[C@H]1OC(=O)C23CC2COC2=C3[C@@]1(C)C1=C(C2=O)[C@@H]2CCC(=O)[C@@]2(C)C[C@H]1OC(C)=O (stereo not given in full)
IC50 [12]: > 500 nM

COC[C@H]1OC(=O)c2c(C)oc3c2[C@@]1(C)C1=C(C3=O)[C@@H]2CCC(=O)[C@@]2(C)C[C@H]1OC(C)=O
IC50 [12]: > 500 nM

COC(=O)c1coc2c(O)c3c(c(C)c12)C=C[C@]1(C)C(=O)CC[C@@H]31
IC50 [12]: 4600 nM
inhibition in vivo at 16 mg/kg (Mus musculus [38]): < 60%

COC[C@H]1OC(=O)c2coc3c2[C@@]1(C)C1=C(C3=O)[C@@H]2CC=C(OC(C)=O)[C@@]2(C)C[C@H]1OC(C)=O
IC50 [12]: 59 nM

CC/N=C/C1=C(O)O[C@H](COC)[C@@]2(C)C1=C(O)C(=O)C1=C2[C@H](OC(C)=O)C[C@]2(C)C(=O)CC[C@@H]12
IC50 [12]: > 500 nM

COC[C@H]1OC(=O)c2coc3c2[C@@]1(C)C1=C(C3=O)[C@@H]2C[C@@H](O)C(=O)[C@@]2(C)C[C@H]1OC(C)=O
IC50 [12]: 153 nM

COC[C@H]1OC(=O)C2=CCOC3=C2[C@@]1(C)C1=C(C3=O)[C@@H]2CCC(=O)[C@@]2(C)C[C@H]1OC(C)=O
IC50 [12]: 271 nM
